{
  "source": "paper PMC2175347",
  "about": "(Nucleic Acids Research, 2007)",
  "molecules": {"B1": {"name": "1–117: GST fusion containing 1–117 amino acids of G9a (protein, UniProt Q9Z148 1-117, looked up, fragment)", "chain": "MRGLPRGRGLMRARGRGRAAPTGGRGRGRGGAHRGRGRPRSLLSLPRAQASWAPQLPAGLTGPPVPCLPSQGEAPAEMGALLLEKEPRGAAERVHSSLGDTPQSEETLPKANPDSLE", "modifications": "GST fusion"}, "B2": {"name": "264–633: GST fusion containing 264–633 amino acids of G9a (protein, UniProt Q9Z148 264-633, looked up, fragment)", "chain": "MSDDMHLGKVTSDVAKRRKLNSGSLSEDLGSAGGSGDIILEKGEPRPLEEWETVVGDDFSLYYDAYSVDERVDSDSKSEVEALAEQLSEEEEEEEEEEEEEEEEEEEEEEEEEDEESGNQSDRSGSSGRRKAKKKWRKDSPWVKPSRKRRKREPPRAKEPRGVNGVGSSGPSEYMEVPLGSLELPSEGTLSPNHAGVSNDTSSLETERGFEELPLCSCRMEAPKIDRISERAGHKCMATESVDGELLGCNAAILKRETMRPSSRVALMVLCEAHRARMVKHHCCPGCGYFCTAGTFLECHPDFRVAHRFHKACVSQLNGMVFCPHCGEDASEAQEVTIPRGDGGTPPIGTAAPALPPLAHDAPGRADTSQ", "modifications": "GST fusion"}, "B3": {"name": "GST-G9afl (K167A) (protein, UniProt Q9Z148 1-1263, looked up, variant K167A)", "chain": "MRGLPRGRGLMRARGRGRAAPTGGRGRGRGGAHRGRGRPRSLLSLPRAQASWAPQLPAGLTGPPVPCLPSQGEAPAEMGALLLEKEPRGAAERVHSSLGDTPQSEETLPKANPDSLEPAGPSSPASVTVTVGDEGADTPVGAASLIGDEPESLEGDGGRIVLGHATASFPSSPSKGGACPSRAKMSMTGAGKSPPSVQSLAMRLLSMPGAQGAATAGPEPSPATTAAQEGQPKVHRARKTMSKPSNGQPPIPEKRPPEVQHFRMSDDMHLGKVTSDVAKRRKLNSGSLSEDLGSAGGSGDIILEKGEPRPLEEWETVVGDDFSLYYDAYSVDERVDSDSKSEVEALAEQLSEEEEEEEEEEEEEEEEEEEEEEEEEDEESGNQSDRSGSSGRRKAKKKWRKDSPWVKPSRKRRKREPPRAKEPRGVNGVGSSGPSEYMEVPLGSLELPSEGTLSPNHAGVSNDTSSLETERGFEELPLCSCRMEAPKIDRISERAGHKCMATESVDGELLGCNAAILKRETMRPSSRVALMVLCEAHRARMVKHHCCPGCGYFCTAGTFLECHPDFRVAHRFHKACVSQLNGMVFCPHCGEDASEAQEVTIPRGDGGTPPIGTAAPALPPLAHDAPGRADTSQPSARMRGHGEPRRPPCDPLADTIDSSGPSLTLPNGGCLSAVGLPPGPGREALEKALVIQESERRKKLRFHPRQLYLSVKQGELQKVILMLLDNLDPNFQSDQQSKRTPLHAAAQKGSVEICHVLLQAGANINAVDKQQRTPLMEAVVNNHLEVARYMVQLGGCVYSKEEDGSTCLHHAAKIGNLEMVSLLLSTGQVDVNAQDSGGWTPIIWAAEHKHIDVIRMLLTRGADVTLTDNEENICLHWASFTGSAAIAEVLLNAQCDLHAVNYHGDTPLHIAARESYHDCVLLFLSRGANPELRNKEGDTAWDLTPERSDVWFALQLNRKLRLGVGNRAVRTEKIICRDVARGYENVPIPCVNGVDGEPCPEDYKYISENCETSTMNIDRNITHLQHCTCVDDCSSSNCLCGQLSIRCWYDKDGRLLQEFNKIEPPLIFECNQACSCWRSCKNRVVQSGIKVRLQLYRTAKMGWGVRALQTIPQGTFICEYVGELISDAEADVREDDSYLFDLDNKDGEVYCIDARYYGNISRFINHLCDPNIIPVRVFMLHQDLRFPRIAFFSSRDIRTGEELGFDYGDRFWDIKSKYFTCQCGSEKCKHSAEAIALEQSRLARLDPHPELLPDLSSLPPINT", "modifications": "full-length GST fusion"}, "B4": {"name": "GFP-G9amut (protein, UniProt Q9Z148 1-1263, looked up, variant K233A K239A K243A)", "chain": "B3 chain with A167K, K233A, K239A, K243A", "modifications": "full-length GFP fusion"}},
  "key": {"full-length G9a": {"system": "full-length G9a", "assay": "In vitro methylation of GST-G9a fusion fragments by G9afl", "format": "biochemical, murine", "details": "for methylation / radioactive incorporation of GST fusion fragment: fluorography and radioactive incorporation of each band, Figure 2D; for methylation of GST fusion by G9afl: tritiated AdoMet, fluorography, Figure 2C"}, "G9afl [1]": {"target": "T1, G9afl (Mus musculus, UniProt Q9Z148)", "T1 sequence (Q9Z148 1-1263)": "B3 chain with A167K", "assay": "Methylation of modified H3 peptide substrates by wild-type G9a", "format": "biochemical, murine", "details": "25 nM G9afl; Figure 4B"}, "G9amut": {"system": "G9amut", "assay": "Methylation of modified H3 peptide substrates by G9amut", "format": "biochemical, murine", "details": "25 nM G9amut; Figure 4B"}, "G9afl [2]": {"target": "T1, G9afl", "assay": "Steady-state kinetics of G9afl on peptides representing ARKT/S motifs", "format": "biochemical, murine", "details": "peptide substrate, enzyme G9afl; for Km / kcat (turnover number): 25°C, pH 9.0, duplicate"}, "G9a [3]": {"system": "G9a", "assay": "In vitro automethylation assay of G9a", "format": "biochemical, murine", "details": "100 fold excess cold AdoMet with tritiated AdoMet; Figure 2B lanes 2 versus 3", "outline": "(§1)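 Automethylation: recombinant murine G9a (full-length or MBP-fused construct lacking the N-terminal 633 aa) incubated with S-adenosyl-L-[methyl-³H]methionine, either alone or, for H3 signal, with recombinant histone H3. Parallel reactions contained excess unlabelled AdoMet as competitor. Reactions run at 25°C for 1 h with 7 µM tritiated AdoMet, resolved on 4–20% SDS-PAGE, Coomassie-stained and fluorographed on film.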"}, "H3": {"system": "H3", "assay": "In vitro methylation of histone H3", "format": "biochemical", "details": "100 fold excess cold AdoMet with tritiated AdoMet; Figure 2B lanes 4 versus 5", "outline": "as §1"}, "G9a [4]": {"system": "G9a", "assay": "Methyltransferase assay with peptide spanning amino acids 160–175 of G9a", "format": "biochemical, murine", "details": "even after 1 h of incubation; Supplementary Figure 1"}, "Wt-H3": {"system": "Wt-H3", "assay": "Steady-state kinetics of G9a enzymes with Wt-H3 peptide", "format": "biochemical", "details": "GST fusion enzymes with Wt-H3, steady-state conditions; Supplementary Figure 2"}, "HP1α": {"system": "HP1α", "assay": "Immunofluorescence co-localization with HP1α in COS-7 cells", "format": "cell-based", "details": "48 h after transfection, Figure 6"}},
  "note": "Changes are numbered by the printed parent chain. In names and notes the source's numbering stands. Several values for one entry are separate records, joined by “and”; a condition that tells them apart may be missing. Equal entries are not always repeated. No end group written: not given here.",
  "data": [
    {"molecule": "GST-G9a (210–246/K243A) (AQGAATAGPEPSPATTAAQEGQPKVHRARKTMSAPSN; also: GST fusion; UniProt Q9Z148 210-246, looked up, variant K243A)", "values": [
      {"measurement": "methylation / radioactive incorporation of GST fusion fragment", "setting": "full-length G9a", "value": "decrease in K239 methylation"}
    ]},
    {"molecule": "CARTKQTARKST(p)GG [H3T11p]", "values": [
      {"measurement": "effect of phosphorylated peptide on enzyme", "setting": "G9afl [1]", "value": "inhibited both enzymes"},
      {"measurement": "effect of phosphorylated peptide on enzyme", "setting": "G9amut", "value": "inhibited both enzymes"}
    ]},
    {"molecule": "CADVKVHRARKTMPKSV [EuHMT]", "values": [
      {"measurement": "kcat/Km", "setting": "G9afl [2]", "value": "172 10^6 × M^−1 h^−1"},
      {"measurement": "Km", "setting": "G9afl [2]", "value": "0.5 ± 0.05", "unit": "µM"},
      {"measurement": "kcat (turnover number)", "setting": "G9afl [2]", "value": "0.0239 s⁻¹ and 0.0239 ± 0.00056 s⁻¹"}
    ]},
    {"molecule": "GST-G9a (210–264/K239A) (AQGAATAGPEPSPATTAAQEGQPKVHRARATMSKPSNGQPPIPEKRPPEVQHFRM; also: GST fusion; UniProt Q9Z148 210-264, looked up, variant K239A)", "values": [
      {"measurement": "methylation / radioactive incorporation of GST fusion fragment", "setting": "full-length G9a", "value": "impaired"}
    ]},
    {"molecule": "C[S+](CC[C@H](N)C(=O)[O-])C[C@H]1O[C@@H](n2cnc3c(N)ncnc32)[C@H](O)[C@@H]1O", "note": "(stereo partly drawn) [cold AdoMet, S-adenosyl-L-methionine]", "values": [
      {"measurement": "autoradiography signal for G9a", "setting": "G9a [3]", "value": "not apparent"},
      {"measurement": "autoradiography signal for H3", "setting": "H3", "value": "not apparent"}
    ]},
    {"molecule": "CPQKKVFKARKTMRVSD [mAM]", "values": [
      {"measurement": "kcat/Km", "setting": "G9afl [2]", "value": "140 10^6 × M^−1 h^−1"},
      {"measurement": "Km", "setting": "G9afl [2]", "value": "0.7 ± 0.05", "unit": "µM"},
      {"measurement": "kcat (turnover number)", "setting": "G9afl [2]", "value": "0.0272 s⁻¹ and 0.0272 ± 0.0011 s⁻¹"}
    ]},
    {"molecule": "CGQPKVHRARKTMPKSV [G9a]", "values": [
      {"measurement": "kcat (turnover number)", "setting": "G9afl [2]", "value": 0.0183, "unit": "s⁻¹"}
    ]},
    {"molecule": "CARTKQTARKS(p)TGG [H3S10p]", "values": [
      {"measurement": "effect of phosphorylated peptide on enzyme", "setting": "G9afl [1]", "value": "inhibited both enzymes"},
      {"measurement": "effect of phosphorylated peptide on enzyme", "setting": "G9amut", "value": "inhibited both enzymes"}
    ]},
    {"molecule": "IVLGHATKSFPSSPSK [G9aK167]", "values": [
      {"measurement": "methyl group incorporation to the peptide", "setting": "G9a [4]", "value": "did not observe methyl group incorporation to the peptide"}
    ]},
    {"molecule": "B1", "values": [
      {"measurement": "methylation of GST fusion by G9afl", "setting": "full-length G9a", "value": "did not methylate"}
    ]},
    {"molecule": "B2", "values": [
      {"measurement": "methylation of GST fusion by G9afl", "setting": "full-length G9a", "value": "did not methylate"}
    ]},
    {"molecule": "B3", "values": [
      {"measurement": "kcat", "setting": "Wt-H3", "value": 0.0183, "unit": "s⁻¹"}
    ]},
    {"molecule": "B4", "values": [
      {"measurement": "co-localization with HP1α", "setting": "HP1α", "value": "did not co-localize with HP1α"}
    ]}
  ]
}
